Experimental data gathered from unrelated publications.
Each line is one published result; the experiments were not run side by side.
Target: Phosphorylase b kinase gamma catalytic chain, liver/testis isoform (PHKG2, Homo sapiens, UniProt P15735)
Sequence (P15735 1-406, as in one of the studies): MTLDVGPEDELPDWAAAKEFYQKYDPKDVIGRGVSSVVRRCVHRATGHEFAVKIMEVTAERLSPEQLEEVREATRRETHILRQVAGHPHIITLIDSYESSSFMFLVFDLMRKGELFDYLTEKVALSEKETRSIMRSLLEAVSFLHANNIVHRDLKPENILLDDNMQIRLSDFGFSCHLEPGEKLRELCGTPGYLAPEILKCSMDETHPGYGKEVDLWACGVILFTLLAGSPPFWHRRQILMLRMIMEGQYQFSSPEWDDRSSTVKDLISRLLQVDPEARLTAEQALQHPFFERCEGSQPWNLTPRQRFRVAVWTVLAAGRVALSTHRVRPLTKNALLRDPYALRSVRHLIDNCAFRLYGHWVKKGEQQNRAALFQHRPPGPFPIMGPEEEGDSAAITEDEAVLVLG

Compound | assay | setting | measurement | value
Cn1cc(-c2cc(F)cc(N3CCn4c(cc5c4CCCC5)C3=O)c2CO)cc(Nc2ccc(N3CCN(C4COC4)CC3)cn2)c1=O | enzyme activity, inhibitor | 0.1 µM | inhibition | 8%
CC(C)(C)c1cc(C=C(C#N)C#N)cc(Br)c1O | enzyme activity, inhibitor | 0.5 µM | remaining activity | 106%
Cn1cncc1[C@@](O)(COc1ccc(C#N)cc1-c1ccc(OC(F)(F)F)cc1)c1ccc(C#N)cc1 | cell-free assay, competition with immobilised ligand | 1 µM | remaining binding | 92%
Cc1nn(C)cc1-c1nc2c(N3CCN(Cc4ccc(Cl)cc4)CC3)c(Cl)cnc2[nH]1 | binding, competition with immobilised ligand | 1 µM | remaining binding | 100%
Cn1cc(-c2cccc(N3CCc4c(sc5c4CC(C)(C)C5)C3=O)c2CO)cc(Nc2ccncn2)c1=O | enzyme activity, inhibitor | 1 µM | inhibition | -1%
O=C(NCc1ncc(C(F)(F)F)cc1Cl)c1ccc2c(c1)C1(CCS(=O)(=O)CC1)[C@H](C1CC1)N2S(=O)(=O)c1ccc(F)cc1 | cell-free assay, competition with immobilised ligand | 1 µM | remaining binding | 96%
O=c1[nH]c2ccccc2n1C1CCN(Cc2ccc(-c3[nH]c4cc5ncnc5cc4nc3-c3ccccc3)cc2)CC1 | cell-free assay | 0.5 µM | remaining signal | 104%
Nc1ncc(-c2nc(N3CCOCC3)nc(N3CCOCC3)n2)c(C(F)F)n1 | binding, competition with immobilised ligand | 10 µM | remaining binding | 67%
COc1ncccc1-c1cnn2ccc(N3CCN(C(=O)OC(C)C)CC3)nc12 | binding, competition with immobilised ligand | 1 µM | remaining binding | 100%
